Tests used:
Type in all cases: cell-based
[1] = target: Metabotropic glutamate receptor 2 (Rattus norvegicus, UniProt P31421); experiment: Positive allosteric modulation of rat mGlu2 receptor expressed in HEK293 cells coexpressing GIRK assessed as thallium influx in presence of EC20 glutamate by CODA-RET assay
Summary of the method: (§1)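 HEK293/GIRK thallium flux assay in cells expressing only mGlu2 or only mGlu4. Concentration-response measured against a fixed EC20 glutamate level. Potency (EC50), Hill slope and efficacy (% of the response to saturating glutamate) come from a single experiment run in triplicate.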

[2] = target: Metabotropic glutamate receptor 2 (Rattus norvegicus) (UniProt P31421); experiment: Positive allosteric modulation of rat mGlu2 receptor expressed in HEK293 cells coexpressing GIRK assessed as thallium influx by CODA-RET assay relative to glutamate; details: filed as positive allosteric modulator; summary of the method: as §1
Metabotropic glutamate receptor 2 (Rattus norvegicus), sequence (P31421 19-872 limits assumed): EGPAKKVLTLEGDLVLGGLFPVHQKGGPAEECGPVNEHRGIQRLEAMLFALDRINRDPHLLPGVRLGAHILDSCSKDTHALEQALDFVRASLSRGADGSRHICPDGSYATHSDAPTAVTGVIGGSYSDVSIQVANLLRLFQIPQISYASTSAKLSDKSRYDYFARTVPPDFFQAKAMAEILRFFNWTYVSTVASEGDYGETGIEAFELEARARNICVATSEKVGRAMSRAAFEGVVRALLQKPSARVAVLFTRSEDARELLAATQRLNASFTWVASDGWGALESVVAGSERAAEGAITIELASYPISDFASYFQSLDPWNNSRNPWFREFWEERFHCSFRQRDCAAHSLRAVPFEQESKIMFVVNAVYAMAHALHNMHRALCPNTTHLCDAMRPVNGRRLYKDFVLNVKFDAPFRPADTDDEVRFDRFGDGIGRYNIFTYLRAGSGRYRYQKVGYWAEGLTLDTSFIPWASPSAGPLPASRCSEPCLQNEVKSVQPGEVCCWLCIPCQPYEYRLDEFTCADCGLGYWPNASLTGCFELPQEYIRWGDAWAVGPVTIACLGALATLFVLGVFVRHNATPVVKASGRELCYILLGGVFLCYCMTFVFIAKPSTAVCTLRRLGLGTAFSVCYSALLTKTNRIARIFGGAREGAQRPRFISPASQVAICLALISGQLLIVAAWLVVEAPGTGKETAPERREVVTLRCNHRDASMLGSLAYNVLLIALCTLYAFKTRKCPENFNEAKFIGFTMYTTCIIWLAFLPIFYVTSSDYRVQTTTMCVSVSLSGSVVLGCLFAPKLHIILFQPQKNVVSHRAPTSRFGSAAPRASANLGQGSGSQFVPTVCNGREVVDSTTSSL

[3] = target: Metabotropic glutamate receptor 4 (Rattus norvegicus, UniProt P31423); experiment: Positive allosteric modulation of rat mGlu4 receptor expressed in HEK293 cells coexpressing GIRK assessed as thallium influx in presence of EC20 glutamate by CODA-RET assay; summary of the method: as §1
Metabotropic glutamate receptor 4, sequence (P31423 whole entry): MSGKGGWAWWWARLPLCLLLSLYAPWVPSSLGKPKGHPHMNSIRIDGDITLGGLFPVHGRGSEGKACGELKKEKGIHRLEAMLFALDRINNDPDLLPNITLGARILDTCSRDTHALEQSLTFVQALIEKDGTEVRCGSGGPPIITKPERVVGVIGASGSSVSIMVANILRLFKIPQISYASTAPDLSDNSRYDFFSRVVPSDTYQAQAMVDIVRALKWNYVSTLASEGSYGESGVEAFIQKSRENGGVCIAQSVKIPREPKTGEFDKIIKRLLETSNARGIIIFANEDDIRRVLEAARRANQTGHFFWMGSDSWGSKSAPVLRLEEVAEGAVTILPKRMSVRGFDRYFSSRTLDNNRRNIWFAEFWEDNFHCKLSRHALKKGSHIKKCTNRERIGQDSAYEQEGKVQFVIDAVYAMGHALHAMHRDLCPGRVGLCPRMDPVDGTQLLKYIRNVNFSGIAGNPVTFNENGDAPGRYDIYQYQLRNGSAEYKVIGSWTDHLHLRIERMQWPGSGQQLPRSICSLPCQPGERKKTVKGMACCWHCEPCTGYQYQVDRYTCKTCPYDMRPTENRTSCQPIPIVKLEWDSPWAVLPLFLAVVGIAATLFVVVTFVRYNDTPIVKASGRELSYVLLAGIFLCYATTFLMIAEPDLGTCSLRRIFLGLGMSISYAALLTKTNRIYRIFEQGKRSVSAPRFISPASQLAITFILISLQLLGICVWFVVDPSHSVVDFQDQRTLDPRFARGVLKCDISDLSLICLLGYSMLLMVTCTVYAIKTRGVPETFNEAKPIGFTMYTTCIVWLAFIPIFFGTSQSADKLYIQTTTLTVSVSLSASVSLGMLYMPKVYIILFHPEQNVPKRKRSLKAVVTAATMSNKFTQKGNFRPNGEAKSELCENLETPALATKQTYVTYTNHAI

[4] = target: Metabotropic glutamate receptor 4 (Rattus norvegicus) (UniProt P31423); experiment: Positive allosteric modulation of rat mGlu4 receptor expressed in HEK293 cells coexpressing GIRK assessed as thallium influx by CODA-RET assay relative to glutamate; details: filed as positive allosteric modulator; summary of the method: as §1
Metabotropic glutamate receptor 4 (Rattus norvegicus), sequence (P31423 whole entry): as above

[5] = Positive allosteric modulation of rat mGlu2/mGlu4 receptor expressed in HEK293 cells coexpressing GIRK assessed as thallium influx in presence of EC20 glutamate by CODA-RET assay
Summary of the method: (§2)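 HEK293 cells co-expressing mGlu2, mGlu4 and GIRK channels; thallium flux read-out. Test compound concentration-response in the presence of a fixed EC20 glutamate concentration. Gives EC50, Hill slope and maximal response as % of a saturating glutamate concentration. N=3 experiments, each in triplicate.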

[6] = system: HEK293; experiment: Positive allosteric modulation of rat mGlu2/mGlu4 receptor expressed in HEK293 cells coexpressing GIRK assessed as thallium influx by CODA-RET assay relative to glutamate; details: filed as positive allosteric modulator; summary of the method: as §2

Metabotropic glutamate receptor 2, sequence (P31421 whole entry): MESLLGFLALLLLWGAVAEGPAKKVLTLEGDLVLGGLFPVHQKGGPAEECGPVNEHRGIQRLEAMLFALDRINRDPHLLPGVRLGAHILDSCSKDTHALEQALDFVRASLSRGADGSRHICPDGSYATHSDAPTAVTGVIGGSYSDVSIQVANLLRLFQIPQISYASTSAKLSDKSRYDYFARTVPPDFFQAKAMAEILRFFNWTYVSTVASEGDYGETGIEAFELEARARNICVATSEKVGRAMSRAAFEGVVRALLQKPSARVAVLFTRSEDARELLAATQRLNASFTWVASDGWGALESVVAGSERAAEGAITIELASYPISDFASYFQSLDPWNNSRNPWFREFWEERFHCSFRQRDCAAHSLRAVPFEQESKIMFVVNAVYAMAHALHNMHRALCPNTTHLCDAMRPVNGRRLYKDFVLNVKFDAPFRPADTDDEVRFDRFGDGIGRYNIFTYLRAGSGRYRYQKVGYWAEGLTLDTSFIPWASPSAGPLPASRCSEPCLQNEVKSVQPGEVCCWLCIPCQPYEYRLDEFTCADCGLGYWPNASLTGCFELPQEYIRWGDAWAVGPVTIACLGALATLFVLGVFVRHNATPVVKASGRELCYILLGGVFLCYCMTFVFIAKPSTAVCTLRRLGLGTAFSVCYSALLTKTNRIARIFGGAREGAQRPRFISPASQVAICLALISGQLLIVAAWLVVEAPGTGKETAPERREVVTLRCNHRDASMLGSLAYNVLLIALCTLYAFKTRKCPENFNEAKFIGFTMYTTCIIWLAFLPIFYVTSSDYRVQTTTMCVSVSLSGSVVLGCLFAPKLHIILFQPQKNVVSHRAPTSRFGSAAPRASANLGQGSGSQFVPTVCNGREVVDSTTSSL

Compound	EC50 [1] [nM]	Emax [2] [%]	EC50 [3] [nM]	Emax [4] [%]	EC50 [5] [nM]	Emax [6] [%]
COc1cc(NC(=O)c2ccccn2)ccc1NC(=O)c1ccc(NC(=O)COCC(=O)NCCCCCCCCCCNC(=O)COc2ccc(-c3cccc(COc4cc5c(c(C)c4C)C(=O)C(C4CCCC4)C5)c3)cc2C(=O)O)cc1Cl (stereo not given)	134	102	> 10000	41	350	86
COc1cc(NC(=O)c2ccccn2)ccc1NC(=O)c1ccccc1Cl			34	94.4	2760	42
COc1cc(NC(=O)c2ccccn2)ccc1NC(=O)c1ccc(NC(=O)COCC(=O)NCCCCCCCNC(=O)COc2ccc(-c3cccc(COc4cc5c(c(C)c4C)C(=O)C(C4CCCC4)C5)c3)cc2C(=O)O)cc1Cl (stereo not given)	122	101	30	85	524	86
Cc1c(OCc2cccc(-c3ccc(O)c(C(=O)O)c3)c2)cc2c(c1C)C(=O)C(C1CCCC1)C2 (stereo not given)	62	113				
COc1cc(NC(=O)c2ccccn2)ccc1NC(=O)c1ccc(NC(=O)COCC(=O)NCCCCCNC(=O)COc2ccc(-c3cccc(COc4cc5c(c(C)c4C)C(=O)C(C4CCCC4)C5)c3)cc2C(=O)O)cc1Cl (stereo not given)	92	102	35	110	128	89
COc1ccc(-c2cccc(COc3cc4c(c(C)c3C)C(=O)C(C3CCCC3)C4)c2)cc1C(=O)O (stereo not given)	84.3	88.2			300	64.5
COc1cc(NC(=O)c2ccccn2)ccc1NC(=O)c1ccc(NC(=O)COCC(=O)NCCNC(=O)COc2ccc(-c3cccc(COc4cc5c(c(C)c4C)C(=O)C(C4CCCC4)C5)c3)cc2C(=O)O)cc1Cl (stereo not given)	281	92	657	104	463	70
COc1cc(NC(=O)c2ccccn2)ccc1NC(=O)c1ccc(NC(=O)COCC(=O)NCCCCCCCCCCCCNC(=O)COc2ccc(-c3cccc(COc4cc5c(c(C)c4C)C(=O)C(C4CCCC4)C5)c3)cc2C(=O)O)cc1Cl (stereo not given)	1180	102	> 10000	45	2070	71
COc1cc(NC(=O)c2ccccn2)ccc1NC(=O)c1ccc(NC(=O)COCC(=O)NCCCCCCCCNC(=O)COc2ccc(-c3cccc(COc4cc5c(c(C)c4C)C(=O)C(C4CCCC4)C5)c3)cc2C(=O)O)cc1Cl (stereo not given)	94	97	32	52	371	83
COc1cc(NC(=O)c2ccccn2)ccc1NC(=O)c1ccc(NC(=O)COCC(=O)NCCCCNC(=O)COc2ccc(-c3cccc(COc4cc5c(c(C)c4C)C(=O)C(C4CCCC4)C5)c3)cc2C(=O)O)cc1Cl (stereo not given)	98	98	33	113	150	88
COc1cc(NC(=O)c2ccccn2)ccc1NC(=O)c1ccc(NC(=O)COCC(=O)NCCCCCCNC(=O)COc2ccc(-c3cccc(COc4cc5c(c(C)c4C)C(=O)C(C4CCCC4)C5)c3)cc2C(=O)O)cc1Cl (stereo not given)	62	102	32	106	680	101
COc1cc(NC(=O)c2ccccn2)ccc1NC(=O)c1ccc(NC(=O)COCC(=O)NCCCNC(=O)COc2ccc(-c3cccc(COc4cc5c(c(C)c4C)C(=O)C(C4CCCC4)C5)c3)cc2C(=O)O)cc1Cl (stereo not given)	54	100	38	114	90	
Cc1c(OCc2cccc(-c3cccc(C(=O)O)c3)c2)cc2c(c1C)C(=O)C(C1CCCC1)C2 (stereo not given)	69	118				

Source: ChEMBL document CHEMBL4725236, “Synthesis and pharmacological evaluation of bivalent tethered ligands to target the mGlu heterodimeric receptor results in a compound with mGlu homodimer selectivity” (Bioorg Med Chem Lett, 2020)
